Data taken from PubChem BioAssay.
Activity calls are given as the source filed them.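 The calls were made as follows, unless noted: active = fluorescence slope after compound addition differing from the mean of all tested samples at 99.7% confidence, mostly higher but some lower; inactive = the rest.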

How the values were obtained:
[1] = inhibitors of TNFa-induced NFkB p65 translocation, primary screen, imaging, HUVEC, MLSMR starter and 10KST1 sets (AID 438;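 active = inhibition above 20% together with a positive visual image hit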;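 also: compound added about 3h40 before a 20 min TNFalpha stimulation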;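 as to inhibition: signal is the nuclear over cytoplasmic p65 intensity ratio per well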); conditions: HUVEC TNFa-induced p65 nuclear translocation; cell count: measured here: nuclei count (cytotoxicity indicator), at 2.08 µM; inhibition: at 2 µM, stronger effect = higher value, 0% TNFa-plus-vehicle, 100% no-TNFa wells
[2] = endothelial E-selectin expression blockers – imaging, HUVEC, immunofluorescence, MLSMR starter and 10KST1 sets, primary screen (AID 487;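 active = visually confirmed hit in the image check and inhibition above 20%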;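 as to inhibition: signal is fraction of cell area covered by stained E-selectin grains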;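 as to nuclei count: 100% = median nuclei count of all wells on the same plate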); conditions: HUVEC TNFalpha-induced E-selectin immunofluorescence imaging, at 2 µM; inhibition: stronger effect = higher value; nuclei count: measured here: cell number, toxicity
[3] = Primary imaging screen for DUSP6 inhibitors that restore phospho-Erk in transfected HeLa cells, chemical complementation (AID 609;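 active = compounds giving at least 50% inhibition in the cell-based MKP-3 phosphatase rescue imaging test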;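 as to inhibition: phospho-Erk level distribution per well compared with pooled transfected vehicle control wells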); conditions: HeLa MKP-3 transfected, phospho-Erk imaging KS statistic, at 10 µM, cells stimulated with TPA for 15 min
[4] = biological target: Dual specificity protein phosphatase 6 (Homo sapiens) (UniProt Q16828); assay: as above; conditions: HeLa MKP-3 transfected, phospho-Erk imaging KS statistic; at 10 µM; stronger effect = higher value; cells stimulated with TPA for 15 min
Dual specificity protein phosphatase 6 (Homo sapiens), sequence (Q16828 whole entry, looked up): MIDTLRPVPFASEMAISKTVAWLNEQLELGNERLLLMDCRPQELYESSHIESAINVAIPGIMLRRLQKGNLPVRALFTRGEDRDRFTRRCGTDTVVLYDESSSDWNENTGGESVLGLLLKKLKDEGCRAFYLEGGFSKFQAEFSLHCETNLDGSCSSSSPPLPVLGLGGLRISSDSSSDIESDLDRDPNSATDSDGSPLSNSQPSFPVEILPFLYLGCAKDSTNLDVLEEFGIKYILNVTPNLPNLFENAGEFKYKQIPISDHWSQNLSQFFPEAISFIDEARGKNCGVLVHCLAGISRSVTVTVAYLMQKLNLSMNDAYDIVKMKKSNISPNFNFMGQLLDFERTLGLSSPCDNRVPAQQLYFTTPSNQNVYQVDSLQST

[5] = biological target: Voltage-gated potassium channel subunit beta-2 (Rattus norvegicus) (UniProt P62483); assay: inhibitors of rat Kvbeta2 reductase activity – biochemical, NADPH fluorescence, primary screen (AID 622;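 active = fluorescence slope higher than the sample average by over 3 SD, cut at about -0.22 in these data, passing the limit was not always enough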;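 also: slope of raw intensity against log time taken from 70 to 1610 s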); conditions: recombinant KvBeta, 4-cyanobenzaldehyde reduction, at 10 µM, stronger effect = higher value
Voltage-gated potassium channel subunit beta-2 (Rattus norvegicus), sequence (P62483 whole entry, looked up): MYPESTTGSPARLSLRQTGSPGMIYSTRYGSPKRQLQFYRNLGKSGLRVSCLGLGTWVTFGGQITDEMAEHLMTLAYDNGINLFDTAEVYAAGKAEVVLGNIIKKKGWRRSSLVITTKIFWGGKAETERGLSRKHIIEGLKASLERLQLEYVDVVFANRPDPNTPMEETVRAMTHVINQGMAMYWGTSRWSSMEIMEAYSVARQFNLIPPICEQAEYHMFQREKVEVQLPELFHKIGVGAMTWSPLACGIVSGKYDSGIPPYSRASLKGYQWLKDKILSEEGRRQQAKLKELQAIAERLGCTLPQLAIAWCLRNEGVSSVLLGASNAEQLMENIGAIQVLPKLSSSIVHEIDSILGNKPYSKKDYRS

[6] = biological target: Voltage-gated potassium channel subunit beta-2 (Rattus norvegicus) (UniProt P62483); assay: enhancers of rat Kvbeta2 NADPH turnover – biochemical, NADPH fluorescence, primary screen (AID 623;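 active = NADPH fluorescence slope more negative than the mean of all samples by about 3 SD, 99.7% confidence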;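 also: fluorescence intensity change per second fitted from 20 to 320 s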); conditions: Recombinant KvBeta, NADPH fluorescence decrease slope, 10 min; at 10 µM; stronger effect = lower value
[7] = biological target: Muscarinic acetylcholine receptor M4 (Homo sapiens) (UniProt P08173); assay: M4-linked GIRK flux change, two-sided – cell-based, HEK293 M4/GIRK, thallium flux, BTC-AM, M4 allosteric agonist project, primary screen (AID 625); conditions: at 10 µM, actives lie on both sides;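 also: thallium influx through GIRK channels coupled to M4 in HEK293 cells with BTC-AM dye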
Muscarinic acetylcholine receptor M4 (Homo sapiens), sequence (P08173 whole entry, looked up): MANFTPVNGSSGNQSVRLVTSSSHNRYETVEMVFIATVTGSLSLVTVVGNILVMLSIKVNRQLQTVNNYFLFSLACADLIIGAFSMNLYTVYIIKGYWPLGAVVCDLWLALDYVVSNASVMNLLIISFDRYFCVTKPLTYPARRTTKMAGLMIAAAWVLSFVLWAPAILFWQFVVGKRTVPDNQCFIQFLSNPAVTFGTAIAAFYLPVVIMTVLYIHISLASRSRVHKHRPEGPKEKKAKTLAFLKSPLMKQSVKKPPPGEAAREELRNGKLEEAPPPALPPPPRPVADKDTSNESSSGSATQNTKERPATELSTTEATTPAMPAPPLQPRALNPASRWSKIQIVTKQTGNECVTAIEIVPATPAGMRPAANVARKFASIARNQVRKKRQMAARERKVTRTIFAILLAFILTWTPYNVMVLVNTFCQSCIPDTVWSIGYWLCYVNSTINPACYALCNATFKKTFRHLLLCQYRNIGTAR
Method in brief: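 Material – HEK293 cells with M4 receptor and GIRK channels · Buffer or medium – pH 7.3 thallium assay buffer · Doses – one dose, 10 µM final · Timing – cells overnight at 37 °C, BTC-AM loading 1 h, reads 2 min total · Measured by – kinetic fluorescence with BTC-AM dye · Controls – carbachol and DMSO controls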

[8] = inhibitors of larval lipid processing in zebrafish, primary screen, whole organism, PED6 fluorescence, gall bladder and intestine (AID 686;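 active = a full or partial loss of lipid-probe fluorescence in the fish gall bladder, intestine or both, judged by eye; inactive = no fluorescence loss, or compound toxic to the fish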;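 also: larvae 5 to 7 days old with five fish per well; signal comes from phospholipase A2 cleavage of quenched PED6 carried via bile; overnight exposure to compound and PED6 before scoring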); conditions: Zebrafish larvae PED6 lipid processing, fluorescence scoring; screened at 20 µM (by protocol)
Method in brief: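 system = live zebrafish larvae aged 5-7 days, whole organism | probe or stimulus = ingested quenched lipid PED6 at 100 nM | doses = 20 µM single dose | timing = overnight exposure | detection = fluorescence microscopy with visual scoring of gall bladder and intestine | read-out = visual per-well fluorescence inhibition score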

[9] = loss of swimming-algae plug formation – whole organism, Chlamydomonas reinhardtii, WT vs cilia-less mutant, absorbance, 96-well, primary screen (AID 463189;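 active = inhibition at or above 50% relative to wild type and mutant plate controls; inactive = inhibition below 50%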;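 also: 0% = wild type cc124 cells in DMSO and 100% = ciliumless bld1 mutant cells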); conditions: Chlamydomonas reinhardtii gravitaxis, OD600 absorbance, 2 days; at 10 µM; stronger effect = higher value
[10] = measured here: cell density z-score
[11] = measured here: nuclear c-Myc green intensity z-score
[12] = measured here: nuclear pErk red intensity z-score, stronger effect = higher value

Row | SMILES | cell count [1] | inhibition [1] | inhibition [2] | nuclei count [2] [%] | z-score [3, 10] | z-score [3, 11] | z-score [3, 12] | inhibition [4] | fluorescence slope [5] | NADPH fluorescence slope [6] | fluorescence slope [7] | outcome [8] | inhibition [9]
1 | CC(NC(=O)c1ccc(=O)oc1)c1ccccc1 (stereo not drawn) | 544 | 4.1% (inactive) | 56.8% (inactive) | 167 | -0.00091 | 1.16 | 1.91 | 13.9% (inactive) | -0.409 (inactive) | -5.3e-05 (inactive) | 0.00521 (inactive) | inactive | 6.14% (inactive)
2 | N#Cc1nc(COc2ccc(Br)cc2)oc1N1CCN(Cc2ccccc2)CC1 | 444 | 2% (inactive) | -74.5% (inactive) | 138 | 0.98 | 0.14 | -0.518 | 12.7% (inactive) | -0.444 (inactive) | -2.9e-05 (inactive) | 0.00951 (inactive) | inactive | 12.9% (inactive)
3 | COc1ccc(C(=O)CCN2CCCCCC2)cc1 | 387 | -7.4% (inactive) | -32.1% (inactive) | 148 | -0.26 | -0.113 | -0.00775 | 5.42% (inactive) | -0.438 (inactive) | -0.000102 (inactive) | 0.00485 (inactive) | inactive; toxic | -0.057% (inactive)
4 | CCOc1ccc(N=C(NC#N)SCC(=O)NC2CC2)cc1 | 613 | -1.5% (inactive) | -40.6% (inactive) | 161 | 0.193 | 0.708 | 0.295 | -2.29% (inactive) | -0.491 (inactive) | -4.8e-05 (inactive) | 0.00628 (inactive) | inactive | -3.68% (inactive)
5 | CCC(C(=O)Nc1nccs1)(C(F)(F)F)C(F)(F)F | 719 | -18.9% (inactive) | -106% (inactive) | 203 | 0.755 | 0.213 | 0.296 | 5.95% (inactive) | -0.49 (inactive) | -6.4e-05 (inactive) | 0.00509 (inactive) | inactive | 0.594% (inactive)
6 | N/C(=N\S(=O)(=O)c1ccc(Cl)s1)c1ccccc1 | 671 | -8.3% (inactive) | -77.1% (inactive) | 150 | 1.62 | -1.89 | -1.41 | 7.83% (inactive) | -0.473 (inactive) | -4.6e-05 (inactive) | 0.00465 (inactive) | inactive | 19.3% (inactive)
7 | CCSc1nc2sc3c(c2c(=O)n1C1CCCCC1)CCN(C)C3 | 364 | -10% (inactive) | -37.3% (inactive) | 101 | -0.995 | 0.578 | 0.504 | -8.59% (inactive) | -0.419 (inactive) | -6.1e-05 (inactive) | 0.00313 (inactive) | inactive | -2.62% (inactive)
8 | O=c1[nH]c2cnccc2n1-c1ccccc1 | 546 | 1.5% (inactive) | -390% (inactive) | 162 | 1.25 | -0.89 | -1.07 | 9.91% (inactive) | -0.404 (inactive) | -4.6e-05 (inactive) | 0.00569 (inactive) | inactive | -6.57% (inactive)
9 | CN1CCc2c(c3c(n2C)CCN(C)[C@@H]3c2cccnc2)[C@H]1c1cccnc1 | 406 | -15.1% (inactive) | -320% (inactive) | 159 | 0.329 | -0.347 | 0.296 | 15.4% (inactive) | -0.478 (inactive) | -5.4e-05 (inactive) | 0.00388 (inactive) | inactive; toxic | 5.73% (inactive)
10 | OC1(C2(O)CC(c3ccccc3)ON2)CCCCC1 (stereo not drawn) | 713 | 6.2% (inactive) | -8.5% (inactive) | 141 | 0.0893 | 0.138 | -1.51 | -5.81% (inactive) | -0.444 (inactive) | -3.6e-05 (inactive) | 0.00531 (inactive) | inactive | 0.004% (inactive)
11 | CC(C)c1nc(NCCN2CCOCC2)c(C#N)c2c1COC(C)(C)C2 | 401 | -10.6% (inactive) | -276% (inactive) | 186 | -0.66 | -0.209 | 1.4 | -0.584% (inactive) | -0.473 (inactive) | -0.000118 (inactive) | 0.00407 (inactive) | inactive | 71.3% (active)
12 | Cc1cc(C(=O)O)c(CSc2ncn[nH]2)o1 | 652 | -7.4% (inactive) | -48.6% (inactive) | 174 | -1.18 | 1.91 | 1.7 | -5.81% (inactive) | -0.455 (inactive) | -0.000158 (inactive) | 0.0045 (inactive) | inactive | -11% (inactive)
13 | CC(=O)c1cccc(N=C2NC(=O)C(CO)(CO)S2)c1 | 634 | 1.6% (inactive) | -12.3% (inactive) | 118 | -2.29 | 1.22 | 0.157 | -2.09% (inactive) | -0.441 (inactive) | -4.4e-05 (inactive) | 0.00557 (inactive) | inactive | -10% (inactive)
14 | Cc1ccccc1COc1ccc(/C(O)=C2/C(=O)C(=O)N(CCCn3ccnc3)C2c2ccco2)cc1 (stereo not drawn) | 642 | -2.1% (inactive) | -23.1% (inactive) | 171 | -1.5 | -0.323 | 2.13 | 9.37% (inactive) | -0.48 (inactive) | -0.00012 (inactive) | 0.00521 (inactive) | inactive | 13.6% (inactive)
15 | CCOc1ccc2nc(NC(NC(C)=O)(C(=O)OC)C(F)(F)F)sc2c1 (stereo not drawn) | 550 | 1.9% (inactive) | -54.7% (inactive) | 119 | -0.584 | 0.796 | 1.15 | -4.59% (inactive) | -0.459 (inactive) | -0.000128 (inactive) | 0.00553 (inactive) | inactive | 7.67% (inactive)
16 | CC1=C(C#N)C(=O)OC(C)(C)C1 | 660 | -3.9% (inactive) | -22.9% (inactive) | 101 | -2.1 | 0.204 | -1.02 | -1.98% (inactive) | -0.489 (inactive) | -7.4e-05 (inactive) | 0.00496 (inactive) | inactive | -18.3% (inactive)
17 | NC(=O)C(c1ccccc1)C1CCCC1 (stereo not drawn) | 603 | -8.2% (inactive) | -33.8% (inactive) | 113 | 1.58 | -0.32 | -0.629 | -3.95% (inactive) | -0.409 (inactive) | -4.8e-05 (inactive) | 0.00443 (inactive) | inactive | -3.81% (inactive)
18 | Cc1cccc(NC(=O)c2cc(N3CCOCC3)nc3ccccc23)c1 | 620 | -13.1% (inactive) | -446% (inactive) | 148 | -1.06 | 1.5 | 2.96 | -11.5% (inactive) | -0.438 (inactive) | -7.5e-05 (inactive) | 0.00519 (inactive) | inactive | -4.1% (inactive)
19 | Cc1nn(CC(N)=O)c(=O)c2ccccc12 | 579 | -2.9% (inactive) | -62.8% (inactive) | 142 | 2.22 | -0.838 | 0.00121 | 10.9% (inactive) | -0.485 (inactive) | -0.00011 (inactive) | 0.00427 (inactive) | inactive | -4.61% (inactive)
20 | Cc1nc2c(c(N3CCOCC3)n1)OCC(=O)N2 | 562 | -5.6% (inactive) | -63.7% (inactive) | 132 | -1.14 | 0.329 | 1.34 | -4.59% (inactive) | -0.454 (inactive) | -9.1e-05 (inactive) | 0.00529 (inactive) | inactive | 31.8% (inactive)
21 | N#CCCN(C(=O)c1ccco1)c1ccccc1 | 600 | 3.1% (inactive) | -91% (inactive) | 128 | 0.6 | -1.06 | -0.443 | 1.42% (inactive) | -0.462 (inactive) | -0.000111 (inactive) | 0.00534 (inactive) | inactive | -5.86% (inactive)
